The results in this text go back to ChEMBL document CHEMBL3120083, “Discovery of N-[4-[6-tert-butyl-5-methoxy-8-(6-methoxy-2-oxo-1H-pyridin-3-yl)-3-quinolyl]phenyl]methanesulfonamide (RG7109), a potent inhibitor of the hepatitis C virus NS5B polymerase” (J Med Chem, 2014).

Converted amounts (≈) assume the structure as drawn.

Usually EC50 stands for the concentration giving half of the maximal effect. The term IC50 denotes the concentration needed to halve the response being measured. A low value points to inhibition by little substance. What is called EC90 is the concentration at which the effect reaches the 90% level.

In data set [1] the test system is Hepatitis C virus. Kind of data set: Antiviral activity against Hepatitis C virus genotype 1b Con1 infected in human 2209-23 cells after 72 hrs by luciferase reporter gene assay. As to conditions: isolate Con1, 2209-23, 72 h. It is filed as functional, organism-based, Hepacivirus hominis. In a few lines:
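Stable GT-1b Con1 subgenomic replicon cell line expressing a renilla luciferase reporter, used as the readout of inhibition. EC50 from luciferase signal, n 2.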
A general note: In a reporter assay the amount or activity of a reporter protein is the signal.

Data set [2] deals with Hepatocyte. As to the kind of experiment: Intrinsic clearance in human hepatocytes assessed per 10^6 cells. It is filed as ADME, cell-based. In a few lines:
(§1)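 Suspended hepatocytes (about 1.0×10^6 cells/mL) in Williams' medium E with glutamine, antibiotics, insulin, dexamethasone and 10% FCS, 37 °C, 5% CO2, shaken at 900 rpm. Compound at 0.1–10.0 μM. Stopped with methanol plus internal standard at 2–180 min. Parent remaining by LC/MS/MS peak area ratio, in duplicate.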

Data set [3] concerns Hepatitis C virus. Kind of data set: Antiviral activity against Hepatitis C virus genotype 1a H77 infected in human 2209-23 cells after 72 hrs by luciferase reporter gene assay. As to conditions: genotype 1a H77, 2209-23, 72 h. Type of data set: functional, organism-based, Hepacivirus hominis.
For data set [4], the system named is Hepatocyte. Kind of data set: Intrinsic clearance in rat hepatocytes assessed per 10^6 cells. Type of data set: ADME, cell-based. In outline:
as §1

The nature of data set [5]: Inhibition of N-terminal 6xHis-tagged Hepatitis C virus genotype 1b Con1 NS5B polymerase containing 21-amino acid deletion at C-terminus expressed in Escherichia coli using radiolabeled UTP as substrate after 2 hrs by scintillation counting analysis. Details: species or system Hepatitis C virus (isolate Con1). In a few lines: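 GT-1b Con1 NS5B polymerase (NS5B570n-Con1) activity assay run with RNA template at 3 nM and enzyme at 3 nM. IC50 reported in nM.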

Data set [6] is described as follows: Thermodynamic solubility of the compound. It is filed as physicochemical. As to conditions: read-out: Therm_solubility.
In data set [7] the test system is Hepatitis C virus. As to the kind of experiment: Antiviral activity against Hepatitis C virus genotype 1a H77 infected in human 2209-23 cells after 72 hrs by luciferase reporter gene assay in presence of 40% human serum. Type of data set: functional, organism-based, Hepacivirus hominis. As to conditions: genotype 1a H77, 2209-23, 72 h.
The subject of data set [8] is Hepatitis C virus. Kind of data set: Antiviral activity against Hepatitis C virus genotype 1b Con1 infected in human 2209-23 cells after 72 hrs by luciferase reporter gene assay in presence of 40% human serum. It is filed as functional, organism-based, Hepacivirus hominis. As to conditions: isolate Con1, 2209-23, 72 h.
Data set [9] concerns Hepatitis C virus. Kind of data set: Ratio of EC50 for Hepatitis C virus genotype 1a H77 in presence of human serum to EC50 for Hepatitis C virus genotype 1a H77. Type of data set: functional, Hepacivirus hominis.
For data set [10], the system named is Hepatitis C virus. As to the kind of experiment: Ratio of EC50 for Hepatitis C virus genotype 1b Con1 in presence of human serum to EC50 for Hepatitis C virus genotype 1b Con1. It is filed as functional, Hepacivirus hominis, isolate Con1.
The nature of data set [11]: Ratio of EC50 for Hepatitis C virus genotype 1a H77 to EC50 for Hepatitis C virus genotype 1b Con1. Type of data set: functional.

`COc1c(C2(C(F)F)CC2)cc(-n2ccc(=O)[nH]c2=O)c2ncc(-c3ccc(NS(C)(=O)=O)cc3)cc12`: the EC50 with Hepatitis C virus [1] was 0.016 µM; in the data set with Hepatitis C virus [3], 0.095 µM. The CLH in the data set with Hepatocyte [2] turned out to be 0.1 uL/min/10^6 cells; in the data set with Hepatocyte [4], 1.7 uL/min/10^6 cells.

For the molecule `Cc1ccc(-c2cc(C(C)(C)C)cc3cc(N4CCCC(CNS(C)(=O)=O)C4)cnc23)c(=O)[nH]1` (stereo unspecified), in data set [5], the IC50 came to 0.625 µM. In addition, the EC50 in the data set with Hepatitis C virus [3] was over 1 µM. In addition, in data set [6], the solubility thermodynamic came out at 0.066 mg/mL (≈ 137 µM).

With `COc1c(C(C)(C)C)cc(-c2ccc[nH]c2=O)c2ncc(-c3ccc(NS(C)(=O)=O)cc3)cc12`, the concentration giving a half-maximal response (EC50) in the data set with Hepatitis C virus [1] was 0.0031 µM; in the data set on Hepatitis C virus [7], 0.004 µM; in the data set with Hepatitis C virus [8], 0.011 µM; with Hepatitis C virus [3], 0.0052 µM. Besides, the values for the EC90 in the data set on Hepatitis C virus [7] and with Hepatitis C virus [8] were 0.025 µM and 0.047 µM, respectively. For the same molecule, the figures for the “Ratio EC50” value (with Hepatitis C virus [9]; with Hepatitis C virus [10]; in [11]) were 0.8, 0.8 and 1.7, respectively.

As for `COc1c(C(F)(F)F)cc(-n2ccc(=O)[nH]c2=O)c2ncc(-c3ccc(NS(C)(=O)=O)cc3)cc12`, the figures for the EC50 in the data set with Hepatitis C virus [1] and in the data set on Hepatitis C virus [3] were 0.057 µM and 0.821 µM, respectively. The results for the CLH in the data set with Hepatocyte [2] and in the data set on Hepatocyte [4] were 1.5 uL/min/10^6 cells and 1.8 uL/min/10^6 cells, respectively.

For the molecule `COc1c(C(C)(C)C)cc(-c2cn(C)c(=O)[nH]c2=O)c2ncc(-c3ccc(NS(C)(=O)=O)cc3)cc12`, the EC50 in the data set on Hepatitis C virus [1] was found to be 0.0015 µM; with Hepatitis C virus [3] it was 0.003 µM.

For `COc1c(C(C)(C)C)cc(-c2ccc(C)[nH]c2=O)c2ncc(-c3ccc(NS(C)(=O)=O)cc3)cc12`, the results for the EC50 with Hepatitis C virus [1] and in the data set on Hepatitis C virus [3] were 0.002 µM and 0.0042 µM, respectively.

Regarding `COc1c(C(C)(C)C)cc(-c2ccc(C)[nH]c2=O)c2ncc(CCCCNS(C)(=O)=O)cc12`, in the data set on Hepatitis C virus [3], the EC50 is over 1 µM. The solubility thermodynamic in data set [6] was found to be 0.168 mg/mL (≈ 356 µM).

Turning to `CC(C)(C)c1cc(-c2cc(F)c[nH]c2=O)c2ncc(-c3ccc(NS(C)(=O)=O)cc3)cc2c1`, the EC50 worked out at 0.016 µM with Hepatitis C virus [1] and 0.025 µM in the data set with Hepatitis C virus [3].

As for `COc1c(CC(F)(F)F)cc(-n2ccc(=O)[nH]c2=O)c2ncc(-c3ccc(NS(C)(=O)=O)cc3)cc12`, the EC50 was found to be 0.119 µM in the data set on Hepatitis C virus [1] and 0.839 µM in the data set on Hepatitis C virus [3]. Further, the CLH was found to be 0.8 uL/min/10^6 cells in the data set with Hepatocyte [2] and 3.7 uL/min/10^6 cells with Hepatocyte [4].

Take `COc1c(C(C)(C)C)cc(N2CCC(=O)NC2=O)c2ncc(-c3ccc(NS(C)(=O)=O)cc3)cc12`: the EC50 in the data set on Hepatitis C virus [1] worked out at 0.0032 µM; in the data set on Hepatitis C virus [7], 0.01 µM; in the data set on Hepatitis C virus [8], 0.0035 µM; with Hepatitis C virus [3] it was 0.0046 µM. Besides, the EC90 with Hepatitis C virus [7] worked out at 0.048 µM; in the data set with Hepatitis C virus [8], 0.02 µM. Besides, the “Ratio EC50” value in the data set with Hepatitis C virus [9] is reported as 1.7; with Hepatitis C virus [10], 1.7; in data set [11] it was 1.4.

On to `COc1c(C(C)(C)C)cc(-c2cc(F)c[nH]c2=O)c2ncc(-c3ccc(NS(C)(=O)=O)cc3)cc12`, for which the figures for the EC50 in the data set on Hepatitis C virus [1] and in the data set on Hepatitis C virus [3] were 0.0035 µM and 0.0038 µM, respectively.

Turning to `COc1c(C(C)(C)C)cc(-n2ccc(=O)[nH]c2=O)c2ccc(-c3ccc(NS(C)(=O)=O)cc3)nc12`, the EC50 with Hepatitis C virus [1] was 0.012 µM; in the data set with Hepatitis C virus [3], 0.083 µM.

For the molecule `COc1c(C(C)(C)C)cc(-c2ccc[nH]c2=O)c2ncc(N3CC(CNS(C)(=O)=O)C3)cc12`, in data set [5], inhibition was half-maximal at 0.0035 µM (IC50). In addition, the EC50 with Hepatitis C virus [3] amounted to 0.532 µM.

On to `COc1c(C(C)(C)C)cc(N2CCCNC2=O)c2ncc(-c3ccc(NS(C)(=O)=O)cc3)cc12`, for which the results for the EC50 with Hepatitis C virus [1] and in the data set with Hepatitis C virus [3] were 0.02 µM and 0.064 µM, respectively.

With `COc1c(C(C)(C)C)cc(-n2ccc(=O)[nH]c2=O)c2ncc(-c3ccc(NS(C)(=O)=O)cc3)cc12`, the EC50 turned out to be 0.0032 µM in the data set with Hepatitis C virus [1], 0.016 µM in the data set on Hepatitis C virus [7], 0.0056 µM with Hepatitis C virus [8] and 0.0072 µM in the data set with Hepatitis C virus [3]. The EC90 worked out at 0.123 µM in the data set with Hepatitis C virus [7] and 0.029 µM in the data set on Hepatitis C virus [8]. The CLH with Hepatocyte [2] turned out to be 7.9 uL/min/10^6 cells; in the data set on Hepatocyte [4] it was 20 uL/min/10^6 cells. Besides, the results for the “Ratio EC50” value (in the data set with Hepatitis C virus [9]; in the data set with Hepatitis C virus [10]; in data set [11]) were 1.7, 1.7 and 2.2, respectively.

In turn, `COc1c(C(C)(C)C)cc(-c2ccc[nH]c2=O)c2ncc(N3CC[C@H](CNS(C)(=O)=O)C3)cc12` registered an IC50 in data set [5] of 0.0002 µM. In addition, the EC50 in the data set with Hepatitis C virus [3] amounted to 0.0079 µM. Moreover, in data set [6], the solubility thermodynamic came out at 0.011 mg/mL (≈ 22.7 µM).

`COc1c(C(C)(C)C)cc(-c2ccc(C)[nH]c2=O)c2ncc(C#CCCNS(C)(=O)=O)cc12` showed an IC50 in data set [5] of 0.005 µM. The molecule also returned an EC50 with Hepatitis C virus [3] of 0.341 µM. Also, the solubility thermodynamic in [6] is under 0.001 mg/mL.

Turning to `COc1c(C(C)(C)C)cc(-n2ccc(=O)[nH]c2=O)c2ccc(-c3ccc(NS(C)(=O)=O)cc3)cc12`, the EC50 in the data set on Hepatitis C virus [1] stood at 0.001 µM; in the data set with Hepatitis C virus [3] it was 0.004 µM.

`COc1c(/C=C/c2ccc(NS(C)(=O)=O)cc2)cc(-c2cc(F)c[nH]c2=O)cc1C(C)(C)C`: the EC90 in the data set with Hepatitis C virus [7] was found to be 0.531 µM; in the data set with Hepatitis C virus [8], 0.128 µM.

For the molecule `CC(C)(C)c1nc(-n2ccc(=O)[nH]c2=O)c2ccc(-c3ccc(NS(C)(=O)=O)cc3)cc2n1`, the EC50 in the data set with Hepatitis C virus [3] is 0.017 µM.
